Most compounds without a hit are left out; they make up all but 4.2% or so of the library.
AI-2 QS mod – modulators of Vibrio harveyi AI-2 quorum sensing system | actives 0.4% (n = 300,000) | activity change, % at 7.5 µM | Vibrio harveyi JMH597 AI-2 luminescence/OD600 ratio, 9 h; stronger effect = lower value; strain lacks LuxN and CqsS sensors; 0 = neutral-control median; in the data active means activity change below about -75%, passing the limit was not always enough; inconclusive means no clear call, values can overlap the other calls;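 further: luminescence divided by OD600 gain over 9 h not by final OD600 alone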
KCNQ1 block – blocks the human KCNQ1 potassium channel; P51787; CHO-K1 KCNQ1, FluxOR thallium flux fluorescence; stronger effect = higher value; B-score at 10 µM; actives 1.3% (n = 310,000); AID 2642;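 active means compounds whose thallium flux B-score, printed positive for inhibition, exceeds three library SD while starting fluorescence stays within three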;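 further: channel opened by potassium depolarization with thallium stimulus after 20 min compound exposure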
hERG protect – compounds protecting human hERG from proarrhythmic drug block | actives 0.51% (n = 310,000) | CHO-hERG, FluxOR thallium flux, dofetilide IC70 present | activation (rescue from dofetilide block), less the hit threshold, % at 10 µM | Q12809 | AID 1511;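 active means activation above the mean of controls blocked by dofetilide plus 5 SD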;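 further: thallium influx through hERG after potassium depolarization seen as dye fluorescence rise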
Target sequence (Q12809 whole entry, looked up): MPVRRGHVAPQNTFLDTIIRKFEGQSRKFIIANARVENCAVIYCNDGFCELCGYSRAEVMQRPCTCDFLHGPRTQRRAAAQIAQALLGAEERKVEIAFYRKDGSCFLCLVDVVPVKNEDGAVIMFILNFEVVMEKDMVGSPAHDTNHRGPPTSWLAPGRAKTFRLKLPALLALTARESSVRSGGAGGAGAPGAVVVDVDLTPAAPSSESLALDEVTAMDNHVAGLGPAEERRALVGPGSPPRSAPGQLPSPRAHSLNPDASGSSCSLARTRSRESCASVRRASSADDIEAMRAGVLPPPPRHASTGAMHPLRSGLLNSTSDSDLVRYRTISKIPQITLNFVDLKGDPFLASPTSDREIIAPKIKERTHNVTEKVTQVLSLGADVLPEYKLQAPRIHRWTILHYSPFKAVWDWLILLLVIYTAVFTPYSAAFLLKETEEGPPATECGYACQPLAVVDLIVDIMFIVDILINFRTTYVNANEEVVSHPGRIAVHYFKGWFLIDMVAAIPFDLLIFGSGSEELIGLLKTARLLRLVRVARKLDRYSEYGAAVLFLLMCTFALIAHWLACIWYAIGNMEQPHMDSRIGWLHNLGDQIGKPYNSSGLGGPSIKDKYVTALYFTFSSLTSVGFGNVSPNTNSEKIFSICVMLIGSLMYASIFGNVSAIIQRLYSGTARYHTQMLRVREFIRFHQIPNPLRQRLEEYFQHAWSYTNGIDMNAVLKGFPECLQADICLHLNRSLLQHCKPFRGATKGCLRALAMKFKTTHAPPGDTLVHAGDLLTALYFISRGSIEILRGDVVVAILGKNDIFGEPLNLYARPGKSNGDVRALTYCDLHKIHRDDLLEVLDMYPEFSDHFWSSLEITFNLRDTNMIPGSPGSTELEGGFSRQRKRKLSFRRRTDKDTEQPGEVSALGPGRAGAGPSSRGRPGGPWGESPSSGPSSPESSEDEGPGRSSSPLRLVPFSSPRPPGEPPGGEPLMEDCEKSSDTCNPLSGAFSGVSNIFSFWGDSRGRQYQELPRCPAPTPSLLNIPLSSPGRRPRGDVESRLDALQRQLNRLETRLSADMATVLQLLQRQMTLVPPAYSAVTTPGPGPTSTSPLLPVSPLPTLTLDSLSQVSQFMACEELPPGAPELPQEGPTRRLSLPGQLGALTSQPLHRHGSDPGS
Mot1-301 SUMO – blocks SUMOylation pathway, rescuing yeast Mot1-301 growth; S. cerevisiae Mot1-301 growth rescue, ATP luminescence, 38.5C; percent above DMSO median, 100 means doubled; growth rescue, % at 18.8 µM; actives 1% (n = 320,000); AID 2716;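 active means every valid replicate shows activation above 250% relative to neutral control wells; inactive means the rest, any valid replicate at or below 250%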;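 further: OY570 slx delta 5 strain wells were the positive control but not used for scaling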
KCNQ1 act – human KCNQ1 channel potentiation or activation. CHO-K1 KCNQ1, thallium flux FluxOR fluorescence; stronger effect = higher value. P51787. B-score at 10 µM. actives 0.35% (n = 310,000);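 active means fluorescence ratio B-score, a plate-corrected score, at least three library SD, with initial intensity B-score within 5 SD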
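Assay system: CHO-K1 cells stably expressing KCNQ1. Medium: assay buffer for compound exposure, DMSO matched across wells. Timing: 37 °C overnight plating, 90-min dark dye load, 20-min compound pretreatment. Signal: kinetic FluxOR fluorescence, 10 s baseline plus 110 s post-stimulus.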
KCC2 mod – modulators of human KCC2 chloride dependent transport; Q9H2X9; AID 1456; KCC2 cells, thallium flux FluoZin-2 fluorescence; actives 2.2% (n = 190,000); B-score of Tl+ flux slope (higher = more flux/activation; lower = inhibition) at 10 µM;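 active means thallium flux slope and its plate-corrected score both differing from the plate sample mean at a set confidence after two filtering rounds, in either direction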;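 further: slope of fluorescence scaled to starting intensity during 10 to 20 s after thallium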
KCNQ1 inh valid – human KCNQ1 channel inhibition, validation assay | shares compounds with KCNQ1 block | KCNQ1 cell line, FluxOR thallium flux fluorescence | inhibition, % at 10 µM | actives 93% (n = 1,600);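 active means primary screen active, with duplicate mean exceeding buffer control mean plus 3 SD of buffer wells, cut at about 28% in these data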;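 further: 0% = buffer control ratio and 100% = XE991 inhibitor control ratio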
CHO Tl flux – counter-screen for KCNQ1 inhibitors: effect in parental CHO cells. shares compounds with KCNQ1 block. fluorescence ratio (Tl flux) at 10 µM. AID 588366. parental CHO-K1, FluxOR thallium flux fluorescence ratio; stronger effect = lower value; zero means no signal rise above baseline. actives 21% (n = 1,600);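 active means mean of duplicate thallium-flux fluorescence ratios in parental host cells more than 5 SD below the buffer control mean, cut at about 0.38 in these data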;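 further: ratio is peak minus minimum fluorescence divided by baseline fluorescence; actives read low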
KCNQ1 APC inh – blocks human KCNQ1 current in automated patch clamp; shares compounds with KCNQ1 block; KCNQ1-CHO cells; calls only at 10 µM; actives 20% (n = 490); AID 624120;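 active means KCNQ1 current drop exceeding 3 SD of negative control wells, seen in both duplicate runs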;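 further: steady state current during a 2 s step from -80 to +40 mV; negative values mean current inhibition and positive values mean potentiation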
KCNQ2 inh – KCNQ1 inhibitor that also blocks rat KCNQ2 channel; KCNQ2 cells, FluxOR thallium flux fluorescence; shares compounds with KCNQ1 block; inhibition, % at 10 µM; actives 71% (n = 1,600);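 active means mean percent inhibition of the KCNQ2 thallium signal more than 5 SD above the buffer-only control wells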;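 further: KCNQ2 expressed in CHO cells; 0% = buffer control wells and 100% = XE-991 inhibitor control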
KCNQ1 KCNE1 spec – KCNQ1 inhibitor that also blocks human KCNQ1/KCNE1 channel; KCNQ1/KCNE1 cells, FluxOR thallium flux fluorescence; shares compounds with KCNQ1 block; actives 77% (n = 1,600); AID 652147; inhibition, % at 10 µM;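 active means mean percent inhibition of duplicate wells above the buffer-only control mean plus 3 SD of those controls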;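 further: 0% = buffer only wells and 100% = XE-991 inhibitor control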
Numbers without * were called inactive; i = inactive; u = inconclusive; x = no result given; + = active, no number.

SMILES	AI-2 QS mod	KCNQ1 block	hERG protect	Mot1-301 SUMO	KCNQ1 act	KCC2 mod	KCNQ1 inh valid	CHO Tl flux	KCNQ2 inh	KCNQ1 KCNE1 spec	others
Cc1c(C(=O)NNC(=S)NCc2ccc(Cl)cc2)oc2ccccc12	6	i	-11	8	i	x	x	x	x	x
CCCCc1ccc(N/C(N)=N/c2nc(C)cc(C)n2)cc1	14	11*	-17	37	i	-3.7	96*	0.41	66%*	i	KCNQ1 APC inh=+
CC1CCCCC1NC(=S)Nc1ccc(SC(F)F)cc1 (stereo not given)	-6	7*	-14	2	i	-1.3	66*	0.54	i	40%*
Cc1cc(Cl)ccc1NC(=O)CSc1n[nH]c(N)n1	x	x	x	4	x	x	x	x	x	x
CCn1c(-c2csc3c2CCCC3)n[nH]c1=S	-6	i	-3	-2	i	2	x	x	x	x
COc1ccc(OCC(=O)Nc2ccc(C(=O)Nc3ccccc3C(=O)O)cc2)cc1	15	i	-11	3	i	x	x	x	x	x
COc1cccc(-c2nc(NC3CCCC3)c3ccccc3n2)c1O	8	9*	-8	-4	i	x	140*	0.32*	126%*	98%*
COc1ccc(NC(=O)CSCC(=O)N2CCN(C(=O)c3ccco3)CC2)cc1	x	x	x	12	x	x	x	x	x	x
CN(C)CCCN(C(=O)c1ccc2c(c1)CCCC2)c1nc2cc3c(cc2s1)OCO3	1	7*	-16	-20	i	x	48*	0.46	76%*	36%*
COc1ccc(Cl)cc1NC(=O)CN1CCN(Cc2ccccc2)CC1	20	i	-1	-2	i	x	x	x	x	x
COc1ccc(NS(=O)(=O)c2ccc(-n3nnc4ccccc43)c([N+](=O)[O-])c2)cc1	26	i	-5	-3	i	0.97	x	x	x	x
Cc1c(C(=O)Nc2c(F)cccc2F)sc2ncnc(N3CCN(c4ccccc4)CC3)c12	21	7*	-15	1	i	-0.23	64*	0.45	104%*	88%*
COc1cccc(N2CCN(c3ncnc4c3[nH]c3ccccc34)CC2C)c1 (stereo not given)	34	12*	-35	523*	i	-1.6	142*	0.32*	124%*	+
Cc1noc(C)c1N=Nc1ccc(Br)cc1C(=O)O	40	i	-20	x	i	-1.5	x	x	x	x
CC1CCC(NC(=O)COC(=O)CCC(=O)c2ccc(Cl)s2)CC1 (stereo not given)	22	i	-11	x	i	x	x	x	x	x
Fc1ccc(NC(=S)NCc2cccs2)cc1	10	6*	-7	2	i	0.87	0	0.52	i	48%*
CC(NS(=O)(=O)OCC(Cl)(Cl)Cl)c1ccc(Br)cc1 (stereo not given)	-8	7*	-20	44	i	x	126*	0.41	73%*	104%*	KCNQ1 APC inh=i
CC1CN(S(=O)(=O)c2cccc(C(=O)Nc3ccccc3N3CCCCC3)c2)CC(C)O1 (stereo not given)	12	7*	-9	51	i	x	76*	0.39	114%*	88%*
COc1ccc(C2=CC(=O)C[C@H](c3ccc(Cl)cc3)C2)cc1	x	x	x	-18	x	x	x	x	x	x
CC1CCN(CCCOc2ccc(Br)cc2Cl)CC1	-2	7*	-13	169	i	x	62*	0.47	i	90%*
S=C(NCCc1ccccc1)Nc1ccc(Cl)cc1Cl	-36	7*	-7	-7	i	x	34*	0.49	i	i
Cc1ccc(CNC(=O)c2cc(Cl)cc(Cl)c2)n1C	-4	i	-11	9	i	x	x	x	x	x
Cc1ccc(N/C(N)=N/c2nc(C)cc(C)n2)cc1	6	i	-7	-17	i	0.77	x	x	x	x
c1cc2c(cc1Oc1nc(N3CCOCC3)nc(N3CCOCC3)n1)OCO2	18	i	-12	10	i	0.22	x	x	x	x
O=C(Nc1cccc(Cl)c1)Nc1nccs1	8	7*	-6	-8	i	0.46	70*	0.54	i	42%*
SMILES	AI-2 QS mod	KCNQ1 block	hERG protect	Mot1-301 SUMO	KCNQ1 act	KCC2 mod	KCNQ1 inh valid	CHO Tl flux	KCNQ2 inh	KCNQ1 KCNE1 spec	others
COc1ccccc1NC(=O)c1ccccc1C(=O)N(C)Cc1ccccc1	x	x	x	-2	x	x	x	x	x	x
S=C(NCC1CCCCC1)Nc1ccc(Oc2ccccc2)cc1	6	9*	-10	37	i	-1.4	81*	0.53	65%*	i
C[N+](C)(C)CCN(Cc1ccc(Cl)cc1)c1ccccn1	1	i	-12	8	i	1.6	x	x	x	x
Cn1c(C(=O)NCCN2CCOCC2)cc2c(=O)n(C)c3ccccc3c21	14	i	-8	-1	i	x	x	x	x	x
Cc1ccc2nc(/N=C(\N)NC(=O)NC3CCCCC3)nc(C)c2c1	32	7*	-22	2	i	-0.39	56*	0.52	i	i
COc1ccc(OC)c(-c2csc(NC(=O)CSc3nnnn3C)n2)c1	14	i	-17	2	i	x	x	x	x	x
O=C(COc1ccc2ccccc2c1)NNC(=O)c1ccc([N+](=O)[O-])cc1	18	i	-6	32	i	-2.8	x	x	x	x
C=CCn1c(SCC(=O)c2ccccc2)nnc1-c1cc2ccccc2o1	32	i	-7	173	i	-2	x	x	x	x
O=C(O)c1cccc(NC2=C(Cl)C(=O)c3ccccc3C2=O)c1	u	16*	-29	x	i	-2.3	155*	0.28*	119%*	+

Bioassay records deposited in PubChem by several laboratories.
